Published values from different studies.
Target: Myosin light chain kinase, smooth muscle (MYLK, Homo sapiens, UniProt Q15746)

Oc1cccc(-c2nc(N3CCOCC3)c3oc4ncccc4c3n2)c1
remaining activity (enzyme activity, inhibitor; 10 µM): 48%

COc1cc(Cl)c(C(=O)N[C@@H](CN[C@H]2CC[C@@H](N)CC2)Cc2ccc(C#N)cc2)cc1-c1ccc(CN[C@H](C)c2ccc(C)cc2)o1
remaining activity (enzyme activity, inhibitor; 1 µM): 95%

CN(C)c1ncnc(-c2ccc3nc(Nc4cc(CN5CCN(C(=O)CC(F)(F)F)CC5)ccn4)[nH]c3c2)c1Cl
remaining binding (cell-free assay, competition with immobilised ligand; 1 µM): 68%

O=C1c2ccccc2-c2n[nH]c3cccc1c23
activity vs control (enzyme activity, inhibitor; 0.5 µM): 48%

Cn1cncc1C1=CN(c2ncnc3[nH]cnc23)CCS1
inhibition (enzyme activity, inhibitor, radiometric; 2 µM): 91.1%

CNC(=O)Nc1ccc2c(c1)[C@@]1(CC2)OC(=O)N(CC(=O)N(Cc2ccc(F)cc2)[C@@H](C)C(F)(F)F)C1=O
remaining binding (cell-free assay, competition with immobilised ligand; 1 µM): 88%

Cn1c2c(Cl)c(Cl)ccc2c2cc[nH]c(=O)c21
ΔTm (thermal stability, DSF; 10 µM): 2.4 °C

COc1cc(/C=C/C(=O)CC(=O)/C=C/c2ccc(O)c(OC)c2)ccc1O
activity vs control (enzyme activity, inhibitor; 1 µM): 70%

Cc1cnn2ncc(-c3ccnc(N(C)C)n3)c2c1
remaining binding (binding; 1 µM): 99%

FC(F)c1nc2ccccc2n1-c1nc(N2CCOCC2)nc(N2CCOCC2)n1
remaining activity (enzyme activity, inhibitor; 10 µM): 91%

CC(C)(C)c1nc(-c2cccc(NS(=O)(=O)c3c(F)cccc3F)c2F)c(-c2ccnc(N)n2)s1
remaining activity (enzyme activity, inhibitor, radiometric; 1 µM): 74%

CN1CC(Oc2cnc(C#N)cc2-c2ccn3nc(NC(=O)C4CC4)cc3c2)C1
inhibition (enzyme activity, inhibitor; 1 µM): -19%

N#CCCc1ccc2c(c1)-c1[nH]c3ccc([N+](=O)[O-])cc3c1CC(=O)N2
remaining signal (cell-free assay; 0.5 µM): 95.2%

CCN(CC)c1ccc(C2=NNC(=O)CC2C)cc1[N+](=O)[O-] (centres unmarked)
remaining activity (enzyme activity, inhibitor; 10 µM): 90%

Nc1nc(Nc2ccccc2)sc1C(=O)c1c(F)cccc1F
remaining activity (enzyme activity, inhibitor; 10 µM): 29%

COc1cc(Nc2cnc(C#N)c(O[C@H](C)CN(C)C)n2)ncc1-c1cnn(C)c1
remaining activity (enzyme activity, inhibitor, radiometric; 1 µM): 80%

CC(=O)Nc1c(C(C)=O)c(=O)n(C)c2nc(-c3ccc(Cl)cc3Cl)c(-c3ccc(Cl)cc3)cc12
remaining binding (cell-free assay, competition with immobilised ligand; 1 µM): 100%

Cn1cnc(Br)c1C1=CN(c2ncnc3[nH]cnc23)CCS1
inhibition (enzyme activity, inhibitor, radiometric; 2 µM): 93.4%

Cn1nc(C(=O)NCc2ccc(C(=O)O)cc2)cc1-c1ccc2[nH]ccc2c1
remaining binding (cell-free assay, competition with immobilised ligand; 0.1 µM): 62%

Oc1cccc(-c2nc(N3CCOCC3)c3oc4ncccc4c3n2)c1
remaining signal (cell-free assay; 0.5 µM): 77.1%

O=C(Nc1cccnn1)N1CCC(=Cc2cccc(Oc3ccc(C(F)(F)F)cn3)c2)CC1
remaining binding (cell-free assay, competition with immobilised ligand; 1 µM): 100%

Cc1sc(C(=O)NC2COC2)cc1-n1cc(NC(=O)Nc2c(F)cccc2Cl)cn1
remaining activity (enzyme activity, inhibitor; 10 µM): 103%

CO[C@H]1CC[C@H](CNc2ccc(S(=O)(=O)NC(=O)c3ccc(N4CCN(CC5=C(c6ccc(Cl)cc6)CC(C)(C)CC5)CC4)cc3Oc3cnc4[nH]ccc4c3)cc2[N+](=O)[O-])CC1
remaining binding (cell-free assay, competition with immobilised ligand; 1 µM): 50%

O=C(Nc1cnn(-c2csc(C(=O)NC3COC3)c2)c1)Nc1c(F)cccc1Cl
remaining activity (enzyme activity, inhibitor; 5 µM): 95.9%

COc1ccc2c(c1)O[C@@H](c1ccc(OC)c(OC)c1)C[C@H]2NC(=O)C1(c2ccc3c(c2)OC(F)(F)O3)CC1
remaining binding (cell-free assay, competition with immobilised ligand; 1 µM): 85%

Nc1nc(NC2CCCCC2)sc1C(=O)c1ccccc1
remaining activity (enzyme activity, inhibitor; 10 µM): 44%
